Experiments:
[1] = Antiproliferative effect was determined on CD81 enriched cell lines for binding and activation of the CD81 receptor; type: functional, Rattus norvegicus
Summary of the method: (§1)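 Primary rat pup astrocytes (CD81-enriched, 4-8 days postpartum) and C6 glioma (CD81-deficient) were run in parallel, seeded at 3 × 10³ and 10³ cells/well. Compounds at 0.1-10 µM were given in 2% FCS-BME (0.05% DMSO final) for 4 days at 37 °C, 5% CO₂. Cells were formaldehyde-fixed and cresyl violet-stained (pH 3.7), with A560 read-out. % survival is relative to untreated wells, from 3 experiments × 4 wells.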

[2] = Nonspecific cytotoxicity at the specified concentration; type: functional
Rattus norvegicus = species: Rattus norvegicus; assay: Concentration showing a non-astrocyte selective antiproliferative effect was determined; type: functional; summary of the method: as §1
[3] = Tested for greatest astrocyte-selective antiproliferative character at concentration of 5 uM; type: functional
Summary of the method: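 Rat pup primary astrocytes (CD81-enriched, 4-8 days postpartum) and C6 glioma cells run in parallel, seeded at 3 × 10³ and 10³ per well. Incubated with compound for 4 days at 37 °C, 5% CO₂, final DMSO 0.05%. Fixed in formaldehyde, stained with cresyl violet, dye eluted in acetic acid, A560 read. % survival = treated/untreated ×100. Three experiments, four wells each.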

In the case of `CC(C)C[C@H](NC(=O)C12CC3CC(CC(C3)C1)C2)C(=O)O`, the Antiproliferative effect [1] is reported as 10 µM and the Cytotoxicity [2] is reported as greater than 10 µM.
Work on `COC(=O)[C@H](CC(C)C)[NH2+][B-]12CC3CC(CC(C3)C1)C2` yielded an Antiproliferative effect [1] of 10 µM and a Cytotoxicity [2] greater than 10 µM.
Molecule `COC(=O)[C@H](Cc1ccccc1)NC(=O)C12CC3CC(CC(C3)C1)C2` has an Antiproliferative effect [1] of 10 µM and a Cytotoxicity [2] greater than 10 µM.
With `C1C2CC3CC1C[B-]([NH2+]C14CC5CC(CC(C5)C1)C4)(C2)C3` the Concentration (Rattus norvegicus) was 10 µM.
`COC(=O)[C@H](CS)[NH2+][B-]12CC3CC(CC(C3)C1)C2` showed a Concentration (Rattus norvegicus) of 10 µM.
For `COC(=O)[C@H](Cc1ccccc1)[NH2+][B-]12CC3CC(CC(C3)C1)C2`, the Antiproliferative effect [1] was 10 µM and the Cytotoxicity [2] was greater than 10 µM.
Work on `O=C(O)[C@H](Cc1ccccc1)NC(=O)C12CC3CC(CC(C3)C1)C2` yielded an Antiproliferative effect [1] of 10 µM, a Cytotoxicity [2] greater than 10 µM and a Cell survival [3] of 82%.
Work on `C1C2CC3CC1CC(NC14CC5CC(CC(C5)C1)C4)(C2)C3` yielded a Concentration (Rattus norvegicus) of 10 µM.
`COC(=O)[C@H](CC(C)C)NC(=O)C12CC3CC(CC(C3)C1)C2` gave a Concentration (Rattus norvegicus) of 10 µM.
For `O=C(NC12CC3CC(CC(C3)C1)C2)C12CC3CC(CC(C3)C1)C2`, the Concentration (Rattus norvegicus) was 10 µM.
Work on `OCC[NH2+][B-]12CC3CC(CC(C3)C1)C2` yielded an Antiproliferative effect [1] of 10 µM and a Cytotoxicity [2] greater than 10 µM.

Source: ChEMBL document CHEMBL1144894, “Synthesis of 1-boraadamantaneamine derivatives with selective astrocyte vs C6 glioma antiproliferative activity. A novel class of anti-hepatitis C agents with potential to bind CD81” (2003)
